High-throughput results deposited in PubChem BioAssay by several laboratories.
This is a sample that favours compounds with a hit; in the whole collection about 2.2% have one here.
FGF22 binding – binders of recombinant human FGF22 by thermal shift | Q9HCT0 | SYPRO orange fluorescence; percent of sucrose octasulfate shift, DMSO zero | activity (Tm shift, normalised), % at 9.99 µM | actives 1.5% (n = 340,000) | AID 651658;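 active means mean Tm shift, scaled 0 neutral to 100 positive control, at about 1.3% or above, every replicate too, limit read from the data; inconclusive means no clear call, values can overlap the other calls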
Target sequence (Q9HCT0 whole entry, looked up): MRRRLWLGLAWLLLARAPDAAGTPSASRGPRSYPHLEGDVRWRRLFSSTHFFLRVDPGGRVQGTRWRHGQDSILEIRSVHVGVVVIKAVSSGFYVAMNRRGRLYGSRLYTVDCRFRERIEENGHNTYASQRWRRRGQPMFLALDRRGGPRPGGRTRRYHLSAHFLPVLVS
miR-122 sensor – blocks miR-122 activity in Huh7 sensor cells; Huh7 miR-122 Renilla luciferase sensor, 48 h; neutral wells = 0, positive control = 100; activation (reporter increase), % at 12.5 µM; actives 0.3% (n = 340,000); AID 602342;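 active means mean replicate activation score at least 90 and every replicate individually at or above 90; inconclusive means only one of the two criteria met; inactive means neither criterion met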;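 further: higher luciferase means less miR-122 activity so hits act as miR-122 inhibitors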
697 NFkB inh – lowers PMA/ionomycin-induced NF-kB signal in 697 B cells. AID 435022. actives 0.33% (n = 330,000). inhibition, % at 4 µM. 697 B-cell NF-kB luciferase reporter, 16 h; in the data active means inhibition above about 35%
NR2E3 ag-1 – NR2E3 (human) agonism | Q9Y5X4 | actives 0.12% (n = 320,000) | AID 2300 | inhibition of corepressor binding, % at 4.78 µM | GST-NR2E3/biotin-RetCOR TR-FRET, 1536-well;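 active means percent inhibition above the cutoff of mean plus 3 SD of all tested compounds, set per screening campaign, cut at about 20% in these data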
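System: GST-tagged NR2E3 plus biotinylated RetCOR corepressor; Amount: 1.35 nM GST-tagged NR2E3 final; Dosing: single nominal compound dose of 4.8 µM; Schedule: 5 h incubation at 4 °C; Technique: TR-FRET with europium anti-GST and streptavidin-D2, 340 nm excitation; Controls: biotin wells as high control, 0.6% DMSO wells as low control.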
NR2E3 ag-2 – activates human NR2E3 receptor. CHO-S Gal4-NCOR/VP16-NR2E3 two-hybrid, luciferase. actives 0.35% (n = 360,000). AID 602229. inhibition of corepressor binding, % at 3.98 µM;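 active means inhibition above the mean of all tested compounds plus 3 SD, cut at about 70% in these data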;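 further: higher means lower luciferase signal from less NR2E3 corepressor binding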
Jurkat NFkB inh – lowers PMA/ionomycin-induced NF-kB signal in Jurkat cells | PMA/ionomycin-induced NF-kB luciferase reporter, luminescence | inhibition, % at 4 µM | actives 0.53% (n = 330,000); in the data active means inhibition above about 50%
Jurkat NFkB conf – inhibitors of the PMA/ionomycin-induced NF-kB reporter in Jurkat cells, retest. shares compounds with Jurkat NFkB inh. Jurkat NF-kB luciferase, 16 h. inhibition, % at 4 µM. actives 27% (n = 2,700);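 active means inhibition reaching about 45% at 4 µM in either replicate, limit read from the data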
Numbers stand for hits; - = inactive; ? = inconclusive; . = no result shown.

SMILES	FGF22 binding	miR-122 sensor	697 NFkB inh	NR2E3 ag-1	NR2E3 ag-2	Jurkat NFkB inh	Jurkat NFkB conf
CC(=O)Nc1ccc(-c2nc3cc(Cl)ccc3o2)cc1	-	-	-	-	-	-	-
Cc1ccc(Oc2ccc(OCC(=O)Nc3ccncc3)cc2)cc1	-	-	-	.	-	65	77
Cc1ccccc1S(=O)(=O)Cc1ccc(C(=O)N2CCN(c3cccc(C)c3C)CC2)o1	.	-	-	-	-	51	-
COc1ccccc1-c1ccc2c(c1)O[C@H](CN(C)C)[C@H](C)CN([C@H](C)CO)S2(=O)=O	-	-	.	.	.	.	.
C[C@H](CO)N1C[C@H](C)[C@H](CN(C)C(=O)Nc2ccc(C(F)(F)F)cc2)OCc2cn(nn2)CCCC1=O	.	-	.	.	.	.	.
Cn1c(-c2ccc(F)c(F)c2)cc2onc(-c3ccccc3)c2c1=O	-	-	-	-	-	-	-
C[C@H]1[C@H](C)CC[C@]2(C(=O)O)CC[C@]3(C)C(=CC[C@@H]4[C@@]5(C)CC[C@H](O)C(C)(C)[C@@H]5CC[C@]43C)[C@H]12	-	-	-	-	-	-	.
CC(=O)Nc1ccc2nc(NC(=O)CCc3ccccc3)sc2c1	-	-	-	-	-	-	.
CCCC(=O)NC(c1ccc(C)cc1)c1ccc2cccnc2c1O (stereo not given)	.	-	-	-	-	52.0	85.8
Cc1cccc(C(=O)Nc2sc3c(c2C#N)CCCCC3)c1	.	-	-	-	-	-	-
CCOC(=O)c1ccc(S(=O)(=O)N2CCN(C(=O)c3ccccn3)CC2)cc1	-	.	-	.	-	-	.
C=CCOc1ccc2nc(NC(=O)OC)[nH]c2c1	.	-	-	-	-	72	-
O=C(Nc1ccc(Br)cc1F)c1ccc2c(c1)OCCO2	-	-	-	-	-	-	-
CNC(=O)C[C@@H]1CC[C@H]2[C@@H](COc3ccc(NC(=O)NC4CCCC4)cc3C(=O)N2C)O1	-	-	.	.	.	.	.
CCc1cnc(N2[C@H](C#N)[C@H](c3ccc(C#CC(C)C)cc3)[C@@H]2CO)s1	-	.	.	.	.	.	.
O=C(O)c1nn(CCOc2cccc(Cl)c2)c(=O)c2ccccc12	-	.	-	-	-	-	.
CSc1ccccc1-c1nnc(-c2ccccc2)o1	.	-	-	-	-	-	-
N=c1ccn(CC(=O)c2ccc(-c3ccccc3)cc2)cc1	-	.	-	-	-	58	-
CCCCC(=O)NC(c1ccc(Cl)cc1)c1ccc2cccnc2c1O (stereo not given)	-	-	-	-	-	51.4	79.7
Oc1ccccc1-c1cc(-c2cccc(F)c2)n[nH]1	.	-	-	-	-	-	-
O=C(N/N=C/c1ccccc1Cl)c1[nH]c2ccc(Br)cc2c1-c1ccccc1	-	.	-	-	-	64	54
CCNC(=O)C[C@H]1CC[C@@H]2[C@@H](COc3ccc(NC(=O)c4ccc(F)cc4)cc3C(=O)N2C)O1	-	-	.	.	.	.	.
C[C@@H]1CN([C@@H](C)CO)C(=O)c2cccc(NS(=O)(=O)c3ccc(F)cc3)c2O[C@H]1CN(C)Cc1ccc(-c2ccccc2)cc1	-	-	.	.	.	.	.
COc1cccc([C@@H]2Oc3ccc(OC)cc3C(=O)[C@H]2O)c1	.	.	-	-	-	-	-
CC1=C(C(=O)OCc2ccc3c(c2)OCO3)C(c2ccc(F)cc2)NC(=O)N1 (stereo not given)	.	-	-	-	-	59	-
COc1ccc(OCc2cc(C(=O)NC3Cc4ccccc4C3)no2)c(Cl)c1	-	-	-	-	-	55	-
Cc1ccc(C)c(NC(=O)COc2coc(CN3CCc4ccccc4C3)cc2=O)c1	-	-	-	-	-	-	.
CN(C)CCCNS(=O)(=O)c1ccc(N2CCN(Cc3ccc4c(c3)OCO4)CC2)c([N+](=O)[O-])c1	-	.	-	-	-	62	-
CO[C@H]1CN(C)C(=O)c2cc(NC(C)=O)ccc2OC[C@H](C)N(CCC(F)(F)F)C[C@H]1C	-	-	.	.	.	.	.
Cc1noc(C)c1COc1cccc(C(=O)Nc2ccc(Br)cc2F)c1	-	.	-	.	-	61	-
